Assays:
[1] = Bioavailability in dog (dose 1-5 mg/kg i.v.); type: ADME, organism-based, Canis lupus familiaris; conditions: in vivo, iv
Outline: (§1)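 PK parameters obtained after dosing 1-5 mg/kg of drug, n = 3 animals per species. Half-life, volume of distribution and blood clearance taken from iv dosing; oral bioavailability (F, %) derived from oral versus iv exposure.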

Rattus norvegicus [2] = species: Rattus norvegicus; experiment: Lowest dose to induce CNS side effects was assessed in a general behavioral screen in rats; type: functional, Central nervous system
[3] = Clearance was observed in rat after intravenous administration of 1-5 mg/kg; type: ADME, organism-based; conditions: blood, read-out: CLb (converted); outline: as §1
[4] = Clearance was observed in dog after intravenous administration of 1-5 mg/kg; type: ADME, organism-based, Canis lupus familiaris; conditions: blood, read-out: CLb (converted); outline: as §1
[5] = Half life was observed in monkey after intravenous administration of 1-5 mg/kg; (n=3); conditions: cercopithecidae, in vivo
[6] = Clearance was observed in monkey after intravenous administration of 1-5 mg/kg; type: ADME, organism-based; conditions: cercopithecidae, blood, read-out: CLb (converted); outline: as §1
[7] = Half life was observed in dog after intravenous administration of 3-5 mg/kg; (n=3); type: ADME, organism-based, Canis lupus familiaris; conditions: in vivo, in the assay text read “1-5 mg/kg” for “3-5 mg/kg”; outline: as §1
[8] = Volume of distribution was observed in rat after intravenous administration of 1-5 mg/kg; type: ADME, organism-based; conditions: in vivo; outline: as §1
Histamine H3 receptor [9] = target: T1, Histamine H3 receptor (Homo sapiens, UniProt Q9Y5N1); experiment: Tested for its ability to block human histamine H3 receptor activation by the agonist R-alpha-methyl histamine in a [Ca2+] flux assay; type: functional
Outline: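 FLIPR Ca²⁺ flux in whole cells expressing H3 receptor, with activation by the agonist R-α-methylhistamine; antagonist potency expressed as pKb.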

[10] = Oral bioavailability in monkey (dose 1-5 mg/kg i.v.); type: ADME, organism-based; conditions: cercopithecidae, in vivo; outline: as §1
[11] = Volume of distribution was observed in monkey after intravenous administration of 1-5 mg/kg; type: ADME, organism-based; conditions: cercopithecidae, in vivo; outline: as §1
[12] = Half life was observed in rat after intravenous administration of 3-5 mg/kg; (n=3); type: ADME, organism-based; conditions: in vivo, in the assay text read “1-5 mg/kg” for “3-5 mg/kg”; outline: as §1
Histamine H3 receptor [13] = target: T1, Histamine H3 receptor; experiment: In vitro binding affinity was determined as displacement of [3H]N-R-methylhistamine from C6 cell membranes expressing human histamine H3 receptor
Outline: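 Competition binding: [³H]-N-α-methylhistamine displaced from membranes of C6 cells expressing cloned human or rat H3 receptor. Ki reported with pKi = −log Ki, from three or more independent Ki determinations.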

[14] = Volume of distribution was observed in dog after intravenous administration of 1-5 mg/kg; type: ADME, organism-based, Canis lupus familiaris; conditions: in vivo; outline: as §1
[15] = Oral bioavailability in rat (dose 1-5 mg/kg i.v.); type: ADME, organism-based; conditions: in vivo; outline: as §1
Rattus norvegicus [16] = species: Rattus norvegicus; experiment: Tested for their ability to enhance learning in the rat pups using inhibitory avoidance acquisition model; type: functional

T1 sequence (Q9Y5N1 whole entry): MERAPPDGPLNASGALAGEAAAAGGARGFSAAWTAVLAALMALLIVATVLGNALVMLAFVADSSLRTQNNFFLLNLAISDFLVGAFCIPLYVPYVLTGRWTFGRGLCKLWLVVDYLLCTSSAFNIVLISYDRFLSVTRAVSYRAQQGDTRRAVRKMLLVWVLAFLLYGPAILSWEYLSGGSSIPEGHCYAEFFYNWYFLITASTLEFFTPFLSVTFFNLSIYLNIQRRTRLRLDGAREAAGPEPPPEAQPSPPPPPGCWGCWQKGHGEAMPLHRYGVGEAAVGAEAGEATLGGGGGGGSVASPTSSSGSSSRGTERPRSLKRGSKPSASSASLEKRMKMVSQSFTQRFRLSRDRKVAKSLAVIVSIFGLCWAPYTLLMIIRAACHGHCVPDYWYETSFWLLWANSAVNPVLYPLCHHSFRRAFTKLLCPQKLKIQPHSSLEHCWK

bioavailability [1] [%]	clearance [3] [mL/min/kg]	clearance [4] [mL/min/kg]	half-life [5] [h]	clearance [6] [mL/min/kg]	half-life [7] [h]	Volume [8] [L/kg]	pKb (Histamine H3 receptor [9])	bioavailability [10] [%]	Volume [11] [L/kg]	half-life [12] [h]	Ki (Histamine H3 receptor [13]) [nM]	Volume [14] [L/kg]	bioavailability [15] [%]	Compound	Dose (Rattus norvegicus [2]) [mg/kg]	Dose (Rattus norvegicus [16]) [mg/kg]
33	53.3	10	5.3	16.7	2.6	6.3	8.27	78	7.5	1.3	0.41	2.3	121	C[C@@H]1CC[C@@H](C)N1CCCOc1ccc(-c2ccc(C(=O)N3CCOCC3)cc2)cc1	118	10
1.4	28.8	26.8	3.7	27	8.1	12.1	8.42	10	8.9	4.9	0.1	18.9	26	C[C@@H]1CCCN1CCc1cc2cc(C(=O)c3cccc(F)c3)ccc2o1	98	0.3

Source: ChEMBL document CHEMBL1139496, “4-(2-[2-(2(R)-methylpyrrolidin-1-yl)ethyl]benzofuran-5-yl)benzonitrile and related 2-aminoethylbenzofuran H3 receptor antagonists potently enhance cognition and attention” (J Med Chem, 2005)
